Assays:
[1] = biological target: Adenosine receptor A1 (Bos taurus) (UniProt P28190); test: Displacement of [3H]DPCPX from bovine adenosine A1 receptor in bovine cortical membranes
Adenosine receptor A1 [2] = biological target: T1, Adenosine receptor A1 (Homo sapiens, UniProt P30542); test: Displacement of [3H]DPCPX from human adenosine A1 receptor expressed in CHO cells; format: cell-based
T1 sequence (P30542 whole entry): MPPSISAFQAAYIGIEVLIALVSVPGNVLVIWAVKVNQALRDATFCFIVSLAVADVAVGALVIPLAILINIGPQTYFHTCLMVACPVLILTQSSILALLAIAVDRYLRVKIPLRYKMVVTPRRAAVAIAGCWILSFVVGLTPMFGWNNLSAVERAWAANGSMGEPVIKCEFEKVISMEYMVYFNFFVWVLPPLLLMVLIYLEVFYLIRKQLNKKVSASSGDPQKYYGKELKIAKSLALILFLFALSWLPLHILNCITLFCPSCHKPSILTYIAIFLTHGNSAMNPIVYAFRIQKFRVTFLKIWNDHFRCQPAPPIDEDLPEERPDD
Outline: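 Binding used CHO cells transfected with human A1 receptor, with displacement of specific [3H]DPCPX binding. Ligands were in DMSO diluted into buffer, with no more than 2% DMSO final, over at least six concentrations spanning 3 orders of magnitude. Ki values were means ± SEM of three separate assays, each performed in triplicate.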

[3] = biological target: T2, Adenosine receptor A3 (Homo sapiens) (UniProt P0DMS8); test: Displacement of [125I]AB-MECA from human adenosine A3 receptor expressed in CHO cells at 10 uM
T2 sequence (whole entry): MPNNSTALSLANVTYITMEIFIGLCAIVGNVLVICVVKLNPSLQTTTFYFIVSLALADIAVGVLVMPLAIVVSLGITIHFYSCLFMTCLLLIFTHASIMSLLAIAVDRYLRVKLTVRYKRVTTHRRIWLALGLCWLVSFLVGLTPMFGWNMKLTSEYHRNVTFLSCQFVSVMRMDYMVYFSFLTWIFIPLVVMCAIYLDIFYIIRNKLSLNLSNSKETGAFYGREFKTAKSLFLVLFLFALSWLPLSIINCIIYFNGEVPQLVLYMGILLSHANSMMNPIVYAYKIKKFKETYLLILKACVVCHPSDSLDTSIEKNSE

Adenosine receptor A1 [4] = biological target: T3, Adenosine receptor A1 (Bos taurus, UniProt P28190); test: Displacement of [3H]DPCPX from adenosine A1 receptor in bovine cerebral cortical membranes in absence of GTP; format: cell membranes
T3 sequence (P28190 whole entry): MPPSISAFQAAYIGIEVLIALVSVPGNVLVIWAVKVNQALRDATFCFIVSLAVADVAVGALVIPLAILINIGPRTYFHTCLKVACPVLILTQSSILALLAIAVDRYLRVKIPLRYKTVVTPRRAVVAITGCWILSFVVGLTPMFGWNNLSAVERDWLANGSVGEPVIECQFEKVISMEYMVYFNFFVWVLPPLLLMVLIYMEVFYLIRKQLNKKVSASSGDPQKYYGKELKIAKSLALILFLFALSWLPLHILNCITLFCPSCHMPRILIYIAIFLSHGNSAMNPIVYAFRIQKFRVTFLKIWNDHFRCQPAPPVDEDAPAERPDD
Outline: (§1)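 [3H]DPCPX competition binding on bovine cortical membranes, run side by side without and with 1 mM GTP. Compounds dissolved in DMSO and diluted in assay buffer, final DMSO at most 2%. At least six concentrations spanning 3 orders of magnitude were used. Ki given as mean ± SEM of three experiments.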

Adenosine receptor A1 [5] = biological target: T3, Adenosine receptor A1; test: Displacement of [3H]DPCPX from adenosine A1 receptor in bovine cerebral cortical membranes in presence of GTP; format: cell membranes
Outline: as §1

Adenosine receptor A1 [6] = biological target: T3, Adenosine receptor A1; test: Displacement of [3H]DPCPX from adenosine A1 receptor in bovine cerebral cortical membranes; format: cell membranes
Outline: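 [3H]DPCPX was displaced from A1 sites in bovine cortical membranes. Compounds were taken up in DMSO and diluted in assay buffer, with DMSO at 2% or less final. Ki used at least six concentrations across 3 orders of magnitude and was the mean ± SEM of three independent assays in triplicate.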

| Ki [1] [nM] | Ki (Adenosine receptor A1 [2]) [nM] | inhibition [3] [%] | Ki (Adenosine receptor A1 [4]) [nM] | Ki (Adenosine receptor A1 [5]) [nM] | Ki (Adenosine receptor A1 [6]) [nM] | Structure (SMILES) |
| --- | --- | --- | --- | --- | --- | --- |
| 6.31 | 94 | 41 | 6.3 | 7.3 | 6 | COC(=O)c1cnc2c(cnn2CC(Cl)c2ccccc2)c1NCCc1ccc(OC)cc1 (configuration not stated) |
| 7.94 | 17 | 52 | 7.2 | 7.7 | 7 | COc1ccc(CCNc2c(C(=O)OC(C)C)cnc3c2cnn3CC(Cl)c2ccccc2)cc1 (configuration not stated) |
